Measurements: PubChem BioAssay AID1885 (Broad Institute, 2009)
Screen size: about 300,000 compounds; about 4,400 (1.5%) were called active. This is one part of a sample in which actives are shown more often than they occur. Unmarked numbers belong to inactive results.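 How the source made its calls: active means mean inhibition across valid replicates above about 55% (limit read from the data); inconclusive means mean below that limit but half or more replicates reach it; inactive means mean below it, under half of replicates reach it.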

experiment: Trypanosoma cruzi replication blockers in host cells – luminescence, NIH3T3 host cells, primary screen (AID 1885);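 further: signal also drops with host cell toxicity which is not excluded here; 0% = plate median of DMSO wells and 100% = zero luminescence signal; higher percent means less beta-gal luminescence so fewer parasites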; details: T. cruzi beta-gal in NIH3T3, luminescence, 90 h; hits give high values; concentration not given here
Method in brief: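 compound dosing = single 50 nL compound addition per well in DMSO | material = NIH/3T3 host cells with β-galactosidase reporter T. cruzi | input = 5,000 host fibroblasts per well | timing = ≥90 h infection period, 3 h prior cell attachment | read-out basis = percent inhibition of parasite-derived β-gal signal | detection = GalScreen β-gal luminescence, detergent lysis, 60 min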

| Structure (SMILES) | inhibition |
| --- | --- |
| S=C(Nc1ccc(Br)cc1)NC1CCN(Cc2ccccc2)CC1 | 42% |
| CN1CCN(NC(=O)c2ccc(S(=O)(=O)N3CCCCCC3)cc2)CC1 | 68.3% (active) |
| CCc1c(C)nc2c(-c3ccccc3)c(C)nn2c1Nc1ccc(NC(C)=O)cc1 | 54.5% (active) |
| COc1cc(C(=O)NCC(=O)NCCSc2ccc(Br)cc2)cc(OC)c1OC | -6.77% |
| COc1ccc(C(O)(C2CCCCC2)C(CN2CCCC2)c2ccccc2)cc1 (stereo unspecified) | 2.61% |
| CCc1ccccc1NC(=O)NCCN1CCCCC1 | 1.39% |
| CC(=O)NCCC(=O)Nc1nc(-c2ccc3c(c2)OCCO3)cs1 | -11.7% |
| CN(C)CCCN(C(=O)c1ccc(S(=O)(=O)N2CCCCCC2)cc1)c1nc2cc3c(cc2s1)OCCO3 | 65.3% (active) |
| COc1ccc(NC(=O)c2cc(-c3ccc(C)o3)nc3ccccc23)cc1 | 14.8% |
| CN1CCN(/N=C/c2ccc(-c3ccc([N+](=O)[O-])cc3)o2)CC1 | 59.9% (active) |
| CN(CCOc1ccccc1)C(=O)c1cc(COc2c(F)cccc2F)on1 | -2.25% |
| COc1ccc2ccccc2c1/C=N/NC(=O)c1cc(C)[nH]n1 | -14.2% |
| CCN(CC)CCN(C(=O)c1ccc(S(=O)(=O)N2CCOCC2)cc1)c1nc2cc3c(cc2s1)OCCO3 | 50.5% |
| CCC(C)(C)n1nnnc1C(c1cccs1)N1CCN(Cc2ccccc2)CC1 (stereo unspecified) | 5.19% |
| COc1cccc(N(CC(=O)NC2CCCCCC2)S(=O)(=O)c2ccccc2)c1 | 21.4% |
| O=c1oc(/C=C/c2ccccc2)nc2ccccc12 | -17.7% |
| Cc1c(Cl)cccc1NC(=S)N(Cc1ccccc1)Cc1cccnc1 | 18.3% |
| CC(=O)c1nc2ccccc2n1Cc1ccccc1 | 8% |
| CCOc1ccc(S(=O)(=O)Nc2nc3cc(OC)ccc3s2)cc1 | -7.46% |
| CC(C)COC(=O)c1ccc(NC(=O)C2C3C=CC(C3)C2C(=O)O)cc1 (stereo unspecified) | 1.59% |
| CCOC(=O)COc1ccc([N+](=O)[O-])cc1 | -3.58% |

| Structure (SMILES) | inhibition |
| --- | --- |
| Cc1cccc(CN2CCC(CNC(=O)Nc3ccc(F)c(Cl)c3)CC2)c1 | 46.2% |
| CCn1c(SCc2ccccc2)nc2cc(OC)c(OC)cc2c1=O | 18.8% |
| CCC(=C/c1sc2ccc3ccccc3c2[n+]1C)/C=C1\Sc2ccc3ccccc3c2N1C | 65.5% (active) |
| CC(C)C(c1nnnn1C1CCCCC1)N1CCN(C(=O)c2ccco2)CC1 (stereo unspecified) | -11.6% |
| O=C(Nc1cccc(NC(=O)c2ccco2)c1)c1cnccn1 | 21.9% |
| O=C(Nc1ccccc1Cl)Nc1cccc2cccnc12 | 3.14% |
| Cc1ccn(C(CC(=O)c2ccc(Br)cc2)C(=O)O)n1 (stereo unspecified) | -6.81% |
| Cc1ccc(C(=O)NNC(=O)c2ccncc2)cc1S(=O)(=O)N1CCCCC1 | -3.57% |
| Cc1ccc(-c2noc(CSc3nnc(-c4ccncc4)n3-c3ccc(F)cc3)n2)cc1 | 9.52% |
| CN1CCc2nc(SC(C(=O)O)c3ccccc3)c(C#N)c(-c3cccs3)c2C1 (stereo unspecified) | 64.4% (active) |
| CCCNC(=O)c1c(N)n(-c2ccc(S(N)(=O)=O)cc2)c2nc3ccccc3nc12 | -22.9% |
| COc1ccc(C(=O)/C=C/c2ccc(-c3ccccc3)cc2)cc1CSCC(=O)O | -21% |
| CN(C)CCOc1ccc(Cl)cc1C(C)(C)C | 57.6% (active) |
| CC(=O)c1ccc(S(=O)(=O)N2CCN(c3nc4c(C)c(C)ccc4cc3C#N)CC2)cc1 | 63.6% (active) |
| COc1ccc(-c2nc(CCNC(=O)c3ccc(Br)o3)cs2)cc1 | 9.33% |
| COc1ccc2cc(S(=O)(=O)Nc3ccccn3)ccc2c1 | 4.63% |
| COc1ccccc1CN1CCCC(N2CCN(c3ccc(F)cc3)CC2)C1 (stereo unspecified) | 57.3% (active) |
| COc1ccc(C(=O)Cc2cnn(-c3ccccc3)c2)c(O)c1 | 33.1% |
| NC(=O)Cc1nc2scc(-c3ccc(Cl)cc3)c2c(=O)[nH]1 | -9.75% |
| O=C1CSC(c2ccccc2)N1c1nc(-c2ccc(Cl)cc2Cl)cs1 (stereo unspecified) | 28.7% |
| Cc1ccc(NC(=O)/C(=C/c2ccc([N+](=O)[O-])cc2)NC(=O)c2ccccc2)cc1 | 1.7% |

| Structure (SMILES) | inhibition |
| --- | --- |
| Cc1ccc(NC(=O)CSCC(=O)Nc2sccc2C#N)cc1 | -1.58% |
| c1ccc2c(NC3C4CC5CC(C4)CC3C5)nc(N3CCOCC3)nc2c1 (stereo unspecified) | 54.9% (active) |
| Cc1ccccc1C(=O)NNC(=O)CN1C(=O)c2ccccc2C1=O | -15.4% |
| COc1cccc(NC(=O)NCc2ccc(F)cc2)c1 | 1.25% |
| O=C(CSc1ncn[nH]1)N/N=C/c1ccc(F)cc1 | -12.6% |
| O=C(Nc1ccccc1C(=O)Nc1ccncc1)c1ccc([N+](=O)[O-])cc1 | 31.4% |
| CC1CCCCN1S(=O)(=O)c1ccc(S(=O)(=O)N(CC(=O)Nc2ccccc2)Cc2cccs2)cc1 (stereo unspecified) | 57.2% (active) |
| N/C(=N\OC(=O)COc1ccc([N+](=O)[O-])cc1)c1ccc(Br)cc1 | -1.86% |
| C/C(=N\NC(=O)c1ccccc1F)c1ccccn1 | 23.5% |
| Clc1ccc(C[n+]2cc(-c3ccccc3)n3c2CCC3)cc1 | 27.8% |
| COc1cccc(-c2nc(CS(=O)(=O)CC(=O)NCCc3ccc(OC)c(OC)c3)c(C)o2)c1 | 21.5% |
| COc1ccc(C(=NN)c2ccc(OC)cc2)cc1 | -17.9% |
| COc1cccc(N=c2oc3c(C)ncc(CO)c3cc2C(N)=O)c1 | 13.3% |
| COc1ccc(CN2CCCC(N3CCc4ccccc4C3)C2)c(O)c1 (stereo unspecified) | 22.8% |
| COC(=O)c1cc(NC(=O)c2nn(C)c(=O)c3ccccc23)cc(C(=O)OC)c1 | -14.3% |
| Cc1occc1C(=O)NNC(=S)NCC(C)C | -18.5% |
| O=S(=O)(NCCc1csc(-c2ccccc2)n1)c1cccnc1 | 8.42% |
| CC(=O)c1cccc(CN2CCC(CO)(Cc3ccccc3)CC2)c1 | 11.2% |
| COCCCNC(=O)/C=C/c1ccc(OCc2c(F)cccc2Cl)cc1 | 19% |
